Test results as given in ChEMBL document CHEMBL4002579, “Isolation and Structure Elucidation by LC-DAD-MS and LC-DAD-SPE-NMR of Cyclopeptide Alkaloids from the Roots of Ziziphus oxyphylla and Evaluation of Their Antiplasmodial Activity” (J Nat Prod, 2016).

Columns and labels:
MRC5 = test: Cytotoxicity against human MRC5 cells assessed as decrease in cell proliferation/viability after 7 days by MTT assay; assay type: cell-based; details: MRC5, 168 h
In short: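 Human fetal lung fibroblast MRC-5 cells; tested up to a highest concentration of 64.0 μM. Result is the mean and standard deviation of three experiments.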

Plasmodium falciparum [1] = test: Antiplasmodial activity against chloroquine-resistant Plasmodium falciparum K1 infected in human O+erythrocytes after 72 hrs by lactate dehydrogenase assay; assay type: functional, cell-based; details: K1, 72 h
Plasmodium falciparum [2] = test: Antiplasmodial activity against multidrug-resistant Plasmodium falciparum K1 assessed as reduction in parasite growth by [3H]-hypoxanthine incorporation assay; assay type: functional

SMILES	IC50 (MRC5) [µM]	IC50 (Plasmodium falciparum [1]) [µM]	IC50 (Plasmodium falciparum [2]) [µM]
CCC(C)[C@@H]1NC(=O)[C@@H]2[C@H](CCN2C(=O)[C@H](Cc2c[nH]c3ccccc23)N(C)C)Oc2ccc(O)c(c2)/C=C\NC1=O (stereo partly specified)	> 64	7.1	–
CCC(C)[C@@H]1NC(=O)[C@@H]2[C@H](CCN2C(=O)[C@H](Cc2c[nH]c3ccccc23)N(C)C)Oc2ccc(cc2)/C=C\NC1=O (stereo partly specified)	> 64	13.6	7.3
CCC(C)[C@@H]1NC(=O)[C@@H]2[C@H](CCN2C(=O)[C@H](C(C)CC)N(C)C)Oc2ccc(cc2)/C=C\NC1=O (stereo partly specified)	> 64	> 32	–
O=C1N/C=C\c2ccc(cc2)O[C@@H](c2ccccc2)[C@H](NC(=O)[C@@H]2CCCN2C(=O)/C=C/c2ccccc2)C(=O)N[C@H]1C(O)c1ccccc1 (stereo partly specified)	31.2	7.4	–
CCC(C)[C@@H]1NC(=O)[C@@H]2[C@H](CCN2C(=O)[C@H](Cc2c[nH]c3ccccc23)N(C)C)Oc2ccc(OC)c(c2)/C=C\NC1=O (stereo partly specified)	30.6	3.2	–
